# Assay outcomes from PubChem.
# Runt-SMMHC FRET – Runt domain-CBFb-SMMHC interaction inhibition | Cerulean-Runt/Venus-CBFb-SMMHC FRET ratio 530/480, 1 h | Q01196+Q13951 | 0.74% of 220,000 active | AID 1434 | inhibition, % at 20 µM;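 active = mean inhibition across duplicate retests at 20 µM reaching about 50%, limit read from the data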;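 also: 0% = DMSO wells and 100% = wells with excess untagged CBFb-SMMHC; inhibitors lower the FRET ratio by blocking Runt binding to CBFb-SMMHC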
# Wee1 degr inh – human Wee1 degradation inhibition, primary screen; P30291; AID 1321; HeLa Luc-Wee1K328M stability, luciferase luminescence; 100% = proteasome inhibitor MG132 effect; 1.2% of 220,000 active; reporter increase, % at 5 µM;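 active = activation above the mean of all tested compounds plus 3 SD, set per screening run, cut at about 8.8% in these data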;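 also: cells exposed to compound for 20 h before luminescence read; 0% = DMSO alone and 100% = MG132 at 30 µM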
# Target sequence (P30291 whole entry K328M): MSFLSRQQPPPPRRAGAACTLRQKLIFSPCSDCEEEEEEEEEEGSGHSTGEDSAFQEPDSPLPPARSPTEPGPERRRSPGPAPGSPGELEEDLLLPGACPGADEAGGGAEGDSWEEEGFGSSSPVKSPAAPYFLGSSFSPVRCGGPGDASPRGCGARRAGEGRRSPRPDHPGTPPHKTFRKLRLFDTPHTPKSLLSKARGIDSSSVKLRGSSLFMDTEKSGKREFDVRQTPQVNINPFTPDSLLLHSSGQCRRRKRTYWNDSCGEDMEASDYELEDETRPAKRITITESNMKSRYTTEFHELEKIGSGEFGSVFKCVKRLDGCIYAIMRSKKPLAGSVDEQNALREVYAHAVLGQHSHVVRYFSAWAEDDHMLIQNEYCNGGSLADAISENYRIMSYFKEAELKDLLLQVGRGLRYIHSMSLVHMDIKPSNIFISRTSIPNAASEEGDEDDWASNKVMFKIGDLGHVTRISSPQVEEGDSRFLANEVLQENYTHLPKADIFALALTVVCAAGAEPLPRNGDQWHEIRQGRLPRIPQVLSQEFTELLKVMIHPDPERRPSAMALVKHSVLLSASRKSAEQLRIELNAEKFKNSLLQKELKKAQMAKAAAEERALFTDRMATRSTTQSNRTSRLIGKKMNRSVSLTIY
# PHOSPHO1 block – PHOSPHO1 (human) inhibition; 1.1% of 290,000 active; inhibition, % at 13.3 µM; recombinant PHOSPHO1, absorbance phosphatase assay; in the data active = inhibition above about 60%
# Efa HMGR inh – blocks class II HMG-CoA reductase of Enterococcus faecalis; inhibition, % at 10 µM; purified E. faecalis HMGR, NADPH absorbance 340 nm kinetic; AID 1066; 0.41% of 190,000 active;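 active = inhibition above a set limit, the median over all tested compounds plus 3 SD, cut at about 9.5% in these data; inconclusive = no clear call, values can overlap the other calls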;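 also: enzyme runs in reverse so mevalonate oxidation gives rising NADPH absorbance; 0% = complete reaction with DMSO and 100% = background rate lacking mevalonate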
# Runt-CBFb FRET – blocks binding of human RUNX1 Runt domain to CBFb; 0.46% of 220,000 active; Cerulean-Runt/Venus-CBFb FRET ratio 530/480, 1 h; AID 1496; inhibition, % at 20 µM;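 active = inhibition over about 50% at 20 µM in the single-dose screen, limit read from the data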;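 also: 0% = DMSO wells and 100% = excess unlabeled CBFb competitor control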
#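 Assay system: Cerulean-Runt domain / Medium: Tris 50 mM pH 7.5, KCl, K2SO4, 0.01% BSA / Timing: protein complex preformed 1 h, compound exposure 1 h, room temperature, dark / Measured by: FRET, excitation 422 nm, emission at 530 and 480 nm / Evaluation: loss of energy transfer signal / Control set: 5 µM unlabeled CBFb as full-inhibition high control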
# RanGTP-Impb inh – inhibitors of RanGTP-importin-beta interaction, primary screen, biochemical, FRET, CFP-Ran, YFP-importin-beta, homogeneous. cell-free CFP-Ran/YFP-importin-beta FRET ratio. inhibition, % (no concentration beside the values). 1.1% of 300,000 active;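 active = more than half of the replicate wells show a fall in the fluorescence ratio signal beyond about 16%, limit read from the data, passing the limit was not always enough; inconclusive = exactly half of the replicate wells pass the set limit; inactive = fewer than half of replicates pass the limit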;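 also: 0% = DMSO wells and 100% = Ran loaded with GDP instead of GTP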
# * hit, by the source's call; ? = inconclusive; . = no result shown. Rows were chosen to be rich in hits. Some 3.4% of all compounds tested hit in one or more screens of this group.
SMILES,Runt-SMMHC FRET,Wee1 degr inh,PHOSPHO1 block,Efa HMGR inh,Runt-CBFb FRET,RanGTP-Impb inh
O=c1nccc(Nc2ccccc2)[nH]1,5,-1,34,.,1,0
O=C(c1ccccc1)N1CCCC(c2ccc(Cl)cc2)=N1,-1,-1,7,-3,-6,4
CN1CCN(C(=O)c2cc3c(=O)n4ccccc4nc3s2)CC1,.,.,26,.,.,20*
CCCCC1CCC(C(=O)NCc2ccc3c(c2)OCO3)CC1 (centres undefined),-1,0,-11,-9,1,92*
Cc1ccc(C(=O)NN2C(=O)C3C4C=CC(C5CC45)C3C2=O)cc1 (centres undefined),-2,-2,2,11*,1,-1
Cn1c(-c2ccc(-c3ccccc3)cc2)c[nH]c1=S,2,1,95*,2,1,1
O=C(Nc1ccc2nc(-c3ccco3)c(-c3ccco3)nc2c1)NC1CC1,-67,3,22,2,-17,62*
COc1ccc(-c2cc(C(=O)OCC(=O)Nc3cc(C)on3)c3ccccc3n2)cc1OC,-21,1,18,1,4,90*
O=C(Nc1ccc([N+](=O)[O-])cn1)c1cccnc1,.,.,8,.,.,?
COc1ccc(NC(=O)CS(=O)(=O)c2cn(CC(=O)N3CCCC3)c3ccccc23)c(OC)c1,.,.,29,.,.,.
Cc1ccc(-c2n[nH]c(=S)n2-c2ccccc2)cc1,12,-1,0,-6,6,-3
Cc1ccc(CNS(=O)(=O)c2ccc3c(c2)n(C)c(=O)c(=O)n3C)cc1,3,10*,-8,-3,-1,-2
CCOC(=O)c1ccc2nc(NC(C)=O)sc2c1,2,9.4*,4,5,0,1
COc1ccccc1N1CCN(/N=C/c2cccc(O)c2)CC1,.,-2,-10,2,.,2
COc1cccc(NC(=O)C2CC(=O)n3cnnc3S2)c1 (centres undefined),3,-1,103*,-5,9,.
CCN1C(=O)/C(=C2/SC(C)=C(C)N2CC)SC1=S,38,2,80*,1,29,?
CCCCNC(=O)CN1C(=O)c2cccc(N)c2C1=O,93*,-4,58,-2,20,-3
CCN(CC)S(=O)(=O)c1cccc(-c2nnc(SCC(=O)NC)n2N)c1,-4,-1,32,-6,5,-1
O=C(NCc1ccccc1)c1cc2ccc(O)cc2oc1=O,.,.,-11,.,.,186*
O=C(NNC(=O)C1CC1c1ccccc1)Nc1ccccc1 (centres undefined),2,-3,6,-7,1,-2
O=C(COc1ccccc1F)N/N=C1\CCCc2ccccc21,-3,11*,1,3,-1,7
c1cc2c3c(cccc3c1)C(N1CCCCC1)=N2,-61,1,10,-3,-17,4
Cc1cccc(-c2cc3nc(-c4ccccc4)cc(N4CCC5(CC4)OCCO5)n3n2)c1,9,2,-33,-1,-1,5
NC(=O)C1CCN(Cc2nc(-c3cccs3)no2)CC1,-4,-1,3,.,2,4
COc1ccccc1CNC(=O)CN1C(=O)c2cccc(N)c2C1=O,.,.,10,.,.,27*
SMILES,Runt-SMMHC FRET,Wee1 degr inh,PHOSPHO1 block,Efa HMGR inh,Runt-CBFb FRET,RanGTP-Impb inh
O=C(CSc1nccc(=O)[nH]1)NCc1ccc(Cl)cc1,2,9.3*,-7,-3,1,-2
CCOc1ccc2nc(NCCCNS(=O)(=O)c3ccc(F)cc3)c(C#N)cc2c1,.,2,.,-2,.,132*
Cn1cc(/C=C(\NC(=O)c2ccccc2)C(=O)NCCCN2CCOCC2)c2ccccc21,.,.,45,.,.,-1
CCOC(=O)c1sc(NC(=O)C(CC)Sc2nnc3c4ccccc4n(C(C)C)c3n2)nc1C (centres undefined),1,0,68*,-4,-2,.
CCOC(=O)C1=NN(c2ccccc2)C2(S1)SC(C(C)=O)=C(C)N2c1ccccc1 (centres undefined),2,-3,19,-3,9,1
CCCCOc1ccc(CSc2nc(C)[nH]c2[N+](=O)[O-])cc1[N+](=O)[O-],-4,-1,61*,.,-5,1
CNC(=O)COC(=O)c1ccc(Cl)c(S(=O)(=O)N2CCCC2)c1,-1,10*,-95,2,0,-5
Cc1ccc(C(=O)NC2CCCc3c2cnn3-c2ccc(F)cc2F)cn1 (centres undefined),.,.,38,.,.,2
COc1ccc2cc(C(=O)NCc3ccccc3)c(=Nc3ccc(C(=O)O)cc3)oc2c1,-2,2,32,-2,-5,0
COc1ccc(C(=O)NC(=S)NC2CCSC2=O)cc1 (centres undefined),3,1,-13,-5,1,-4
Brc1ccc2c(c1)OCCOCCOc1cc(Br)ccc1OCCOCCOCCO2,-5,-1,-21,-1,-7,-17
O=C1c2ccccc2C(=O)N1CCCc1nc2ccccc2c(=O)n1Cc1ccco1,7,-4,11,-5,130*,6
Cc1ccc(Cl)cc1NC(=O)CCNC(=O)N1CC(=O)Nc2ccccc21,.,.,-22,.,.,3
COC(=O)c1c(C#N)c(N)nc2c1CCC2,62*,1,38,-6,96*,66*
CCNC(=O)CN1C(=O)NC(CCc2ccccc2)C1=O (centres undefined),2,2,32,0,-2,3
Cn1cccc1/C=C1\Cc2ccccc2C1=O,33,2,21,-4,19,75*
CCOC(=O)/C(C#N)=C/c1cccc([N+](=O)[O-])c1,3,-2,64*,.,-1,3
N#CC1=C(N)N(c2ncn[nH]2)C2=C(C(=O)CCC2)C1c1ccccc1 (centres undefined),2,-1,24,5,-13,-1
Fc1ccccc1-c1ccc(/C=N/Nc2nc3ccccc3[nH]2)o1,77*,3,6,6,20,.
Cc1c(C(=O)N2CCc3ccccc32)cnn1C,0,5,-3,11*,0,3
CN1CCc2c(sc(NC(=O)Cc3ccccc3)c2C(N)=O)C1,.,.,-124,.,.,134*
COc1ccc(CC(=O)Nc2c3c(nn2C(C)(C)C)CS(=O)(=O)C3)cc1OC,.,.,14,.,.,2
O=C(CCN1C(=O)c2ccccc2C1=O)C1=NN[C@@H]2C(=O)N(c3ccc4c(c3)OCCO4)C(=O)[C@H]12,-1,8,28,.,1,-3
COc1ccc(C(=O)/C=C\c2ccc(NC(=O)c3cccs3)cc2)cc1,-25,-3,31,4,-3,23*
Cc1cc(Cl)c(S(=O)(=O)Nc2cccc(O)c2)cc1OCC(N)=O,5,9.9*,9,6,1,0
CSc1ccc(CN2CCN(Cc3ccccc3)C(CCO)C2)cc1 (centres undefined),0,-2,28,11*,-2,-1
CC(C)C(=O)Nc1nnc(Cc2c[nH]c3ccccc23)s1,-4,2,4,.,-3,1
O=C(Nc1ccc(Cl)cc1)c1cc(Br)ccc1OCC(=O)N1CCOCC1,.,.,23,.,.,0
